In ChEMBL document CHEMBL1148232, “Inhibitory activities against topoisomerase I and II by polyhydroxybenzoyl amide derivatives and their structure-activity relationship” (Bioorg Med Chem Lett, 2004):

Key:
DNA topoisomerase 1 [1] = target: T1, DNA topoisomerase 1 (Homo sapiens, UniProt P11387); experiment: Inhibitory concentration against relaxation activity of DNA topoisomerase I by detecting the conversion of supercoiled pBR322 DNA to its relaxed form
T1 sequence (P11387 whole entry): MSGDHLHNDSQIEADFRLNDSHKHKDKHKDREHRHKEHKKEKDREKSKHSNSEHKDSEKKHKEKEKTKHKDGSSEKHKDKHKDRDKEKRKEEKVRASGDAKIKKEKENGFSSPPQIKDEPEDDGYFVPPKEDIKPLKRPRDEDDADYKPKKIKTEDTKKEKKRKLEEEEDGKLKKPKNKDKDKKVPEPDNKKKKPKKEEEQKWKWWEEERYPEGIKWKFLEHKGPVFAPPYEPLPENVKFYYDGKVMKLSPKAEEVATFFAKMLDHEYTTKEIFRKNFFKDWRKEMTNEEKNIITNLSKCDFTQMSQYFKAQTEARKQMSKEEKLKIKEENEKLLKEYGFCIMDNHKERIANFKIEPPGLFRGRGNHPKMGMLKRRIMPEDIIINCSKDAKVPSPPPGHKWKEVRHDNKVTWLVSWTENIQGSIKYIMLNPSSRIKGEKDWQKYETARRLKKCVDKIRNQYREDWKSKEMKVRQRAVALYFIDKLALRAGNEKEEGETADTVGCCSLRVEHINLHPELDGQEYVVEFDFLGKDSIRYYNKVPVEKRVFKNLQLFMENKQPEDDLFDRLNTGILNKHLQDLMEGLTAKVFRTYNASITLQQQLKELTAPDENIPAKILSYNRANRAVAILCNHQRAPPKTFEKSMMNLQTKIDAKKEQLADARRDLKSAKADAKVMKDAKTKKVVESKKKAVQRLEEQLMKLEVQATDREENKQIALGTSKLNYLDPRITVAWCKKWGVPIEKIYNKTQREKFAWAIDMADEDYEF

DNA topoisomerase II [2] = target: T2, DNA topoisomerase II (Homo sapiens, UniProt P11388+Q02880); experiment: Inhibitory concentration against relaxation activity of DNA topoisomerase II by detecting the conversion of supercoiled pBR322 DNA to its relaxed form; format: protein assay
HeLa [3] = experiment: Concentration required to inhibit S phase and G2/M phase in HeLa cells; format: functional, cell-based; conditions: Homo sapiens
Method in brief: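 HeLa cells cultured with compound, then cell-cycle progression analysed by flow cytometry; read-out was the percentage of cells in the G0/G1, S and G2/M phases.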

HeLa [4] = experiment: Growth inhibitory concentration of compound was determined against HeLa cells by alamar blue assay; format: functional; conditions: Homo sapiens
DNA topoisomerase II [5] = target: T2, DNA topoisomerase II; experiment: Inhibition of relaxation activities of DNA topoisomerase II with respect to pBR322 DNA; format: protein assay
Method in brief: (§1)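 Ki from Lineweaver–Burk plots: the rate of relaxation of supercoiled pBR322 DNA by the topoisomerase was measured across a range of DNA substrate concentrations, with and without inhibitor.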

DNA topoisomerase 1 [6] = target: T1, DNA topoisomerase 1; experiment: Inhibition of relaxation activities of DNA topoisomerase I with respect to pBR322 DNA; method in brief: as §1

SMILES	IC50 (DNA topoisomerase 1 [1]) [µM]	other results
CC(=O)Oc1ccc(C(=O)Nc2cccc(NC(=O)c3ccc(OC(C)=O)c(OC(C)=O)c3)c2)cc1OC(C)=O	43.2	
O=C(Nc1ccc(NC(=O)c2ccc(O)c(O)c2)cc1)c1ccc(O)c(O)c1	2.6	
CC(=O)Oc1cc(C(=O)Nc2cccc(NC(=O)c3cc(OC(C)=O)c(OC(C)=O)c(OC(C)=O)c3)c2)cc(OC(C)=O)c1OC(C)=O	11.2	
O=C(Nc1cccc(NC(=O)c2cc(O)c(O)c(O)c2)c1)c1cc(O)c(O)c(O)c1	1.6	IC50 (DNA topoisomerase II [2]): 0.22 µM
CC(=O)Oc1ccc(C(=O)Nc2ccc(NC(=O)c3ccc(OC(C)=O)cc3)cc2)cc1	> 100	
COc1cc([C@@H]2c3cc4c(cc3[C@@H](O[C@@H]3O[C@@H]5CO[C@@H](C)O[C@H]5[C@H](O)[C@H]3O)[C@H]3COC(=O)[C@H]23)OCO4)cc(OC)c1O [ETOPOSIDE]		Concentration (HeLa [3]): 2 µM; GI50 (HeLa [4]): 40 µM
O=C(Nc1cccc(NC(=O)c2ccc(O)c(O)c2)c1)c1ccc(O)c(O)c1	10	
O=C(Nc1ccc(NC(=O)c2ccc(O)cc2)cc1)c1ccc(O)cc1	> 100	
O=C(Nc1nc2ccccc2s1)c1ccc(O)cc1	> 100	
O=C(Nc1ccccc1NC(=O)c1ccc(O)c(O)c1)c1ccc(O)c(O)c1	6.4	
CC(=O)Oc1cc(C(=O)Nc2ccccc2NC(=O)c2cc(OC(C)=O)c(OC(C)=O)c(OC(C)=O)c2)cc(OC(C)=O)c1OC(C)=O	4.7	
O=C(Nc1nc2ccccc2s1)c1ccc(O)c(O)c1	16.9	
O=C(Nc1ccccc1NC(=O)c1ccc(O)cc1)c1ccc(O)cc1	> 100	
O=C(Nc1cccc(NC(=O)c2ccc(O)cc2)c1)c1ccc(O)cc1	> 100	
CC(=O)Oc1cc(C(=O)Nc2ccc(NC(=O)c3cc(OC(C)=O)c(OC(C)=O)c(OC(C)=O)c3)cc2)cc(OC(C)=O)c1OC(C)=O	8.6	
O=C(Nc1ccccc1NC(=O)c1ccccc1)c1ccccc1	> 100	
CC(=O)Oc1ccc(C(=O)Nc2ccc(NC(=O)c3ccc(OC(C)=O)c(OC(C)=O)c3)cc2)cc1OC(C)=O	> 100	
CC(=O)Oc1ccc(C(=O)Nc2cccc(NC(=O)c3ccc(OC(C)=O)cc3)c2)cc1	> 100	
CC(=O)Oc1ccc(C(=O)Nc2ccccc2NC(=O)c2ccc(OC(C)=O)cc2)cc1	> 100	
CC(=O)Oc1ccc(C(=O)Nc2ccccc2NC(=O)c2ccc(OC(C)=O)c(OC(C)=O)c2)cc1OC(C)=O	88	
CC[C@@]1(O)C(=O)OCc2c1cc1n(c2=O)Cc2cc3ccccc3nc2-1 [CAMPTOTHECIN]		Concentration (HeLa [3]): 0.1 µM; GI50 (HeLa [4]): 0.6 µM
O=C(Nc1ccccc1NC(=O)c1cc(O)c(O)c(O)c1)c1cc(O)c(O)c(O)c1	0.9	IC50 (DNA topoisomerase II [2]): 0.09 µM; Ki (DNA topoisomerase II [5]): 0.0741 µM; GI50 (HeLa [4]): 30 µM; Ki (DNA topoisomerase 1 [6]): 0.4 µM
O=C(Nc1nc2ccccc2s1)c1cc(O)c(O)c(O)c1	8.2	
O=C(Nc1ccc(NC(=O)c2cc(O)c(O)c(O)c2)cc1)c1cc(O)c(O)c(O)c1	1.4	IC50 (DNA topoisomerase II [2]): 0.15 µM
O=C(Nc1ccccc1)c1cc(O)c(O)c(O)c1	> 100	
